Assay results as given in ChEMBL document CHEMBL3351628, “2,4,5-Trisubstituted thiazole derivatives: a novel and potent class of non-nucleoside inhibitors of wild type and mutant HIV-1 reverse transcriptase” (Eur J Med Chem, 2014).

Assays:
[1] = Retention time of the compound by HPLC analysis; type: physicochemical
HEK-293T = experiment: Cytotoxicity against HEK293T cells at 10 uM after 48 hrs; type: cell-based; conditions: human
In short: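 HEK 293T cells incubated 48 h with compound at final 10 μM under the antiviral culture conditions, without virus. Viability read with a cell proliferation assay kit.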

[2] = test system: Human immunodeficiency virus 1; experiment: Antiviral activity against wild type HIV1 infected in HEK293T cells transfected with plasmid VSV-G/pNL4-3.luc.R-E- assessed as inhibition of viral replication after 48 hrs by luciferase reporter gene assay; type: functional, organism-based, HEK-293T; conditions: Human immunodeficiency virus 1, HEK-293T, 48 h; read-out: IC50
In short: (§1)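 VSV-G-pseudotyped single-cycle virus: VSVG plasmid plus env-deficient pNL4-3.luc.R⁻E⁻ vector (wild type or RT-mutant) co-transfected into HEK 293T by calcium phosphate. Medium changed at 16 h, supernatant collected 48 h post-transfection, normalised by p24 ELISA to 0.2 ng p24/mL. HEK 293T targets seeded a day ahead; compound added 15 min before virus. Cells lysed 48 h post-infection, luciferase read. IC50 from dose–infectivity curves.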

[3] = test system: Human immunodeficiency virus 1; experiment: Antiviral activity against HIV1 harboring reverse transcriptase K103N/P225H double mutant infected in HEK293T cells transfected with plasmid VSV-G/pNL4-3.luc.R-E- assessed as inhibition of viral replication after 48 hrs by luciferase reporter gene assay relative HIV1; type: functional, HEK-293T
[4] = test system: Human immunodeficiency virus 1; experiment: Antiviral activity against HIV1 harboring reverse transcriptase K103N/G190A double mutant infected in HEK293T cells transfected with plasmid VSV-G/pNL4-3.luc.R-E- assessed as inhibition of viral replication after 48 hrs by luciferase reporter gene assay relative HIV1; type: functional, HEK-293T
[5] = test system: Human immunodeficiency virus 1; experiment: Antiviral activity against HIV1 harboring reverse transcriptase K103N/P225H double mutant infected in HEK293T cells transfected with plasmid VSV-G/pNL4-3.luc.R-E- assessed as inhibition of viral replication after 48 hrs by luciferase reporter gene assay; type: functional, organism-based, HEK-293T; conditions: hek-293t; in short: as §1
[6] = test system: Human immunodeficiency virus 1; experiment: Antiviral activity against HIV1 harboring reverse transcriptase […]/K103N double mutant infected in HEK293T cells transfected with plasmid VSV-G/pNL4-3.luc.R-E- assessed as inhibition of viral replication after 48 hrs by luciferase reporter gene assay relative HIV1; type: functional, HEK-293T
[7] = test system: Human immunodeficiency virus 1; experiment: Antiviral activity against HIV1 harboring reverse transcriptase Y188L mutant infected in HEK293T cells transfected with plasmid VSV-G/pNL4-3.luc.R-E- assessed as inhibition of viral replication after 48 hrs by luciferase reporter gene assay relative HIV1; type: functional, HEK-293T
[8] = test system: Human immunodeficiency virus 1; experiment: Antiviral activity against HIV1 harboring reverse transcriptase K103N mutant infected in HEK293T cells transfected with plasmid VSV-G/pNL4-3.luc.R-E- assessed as inhibition of viral replication after 48 hrs by luciferase reporter gene assay relative HIV1; type: functional, HEK-293T
[9] = test system: Human immunodeficiency virus 1; experiment: Antiviral activity against HIV1 harboring reverse transcriptase Y188L mutant infected in HEK293T cells transfected with plasmid VSV-G/pNL4-3.luc.R-E- assessed as inhibition of viral replication after 48 hrs by luciferase reporter gene assay; type: functional, organism-based, HEK-293T; in short: as §1
[10] = test system: Human immunodeficiency virus 1; experiment: Antiviral activity against HIV1 harboring reverse transcriptase […]/K103N double mutant infected in HEK293T cells transfected with plasmid VSV-G/pNL4-3.luc.R-E- assessed as inhibition of viral replication after 48 hrs by luciferase reporter gene assay; type: functional, organism-based, HEK-293T; in short: as §1
[11] = test system: Human immunodeficiency virus 1; experiment: Antiviral activity against HIV1 harboring reverse transcriptase K103N mutant infected in HEK293T cells transfected with plasmid VSV-G/pNL4-3.luc.R-E- assessed as inhibition of viral replication after 48 hrs by luciferase reporter gene assay; type: functional, organism-based, HEK-293T; in short: as §1
[12] = test system: Human immunodeficiency virus 1; experiment: Antiviral activity against HIV1 harboring reverse transcriptase Y181C mutant infected in HEK293T cells transfected with plasmid VSV-G/pNL4-3.luc.R-E- assessed as inhibition of viral replication after 48 hrs by luciferase reporter gene assay; type: functional, organism-based, HEK-293T; in short: as §1
[13] = test system: Human immunodeficiency virus 1; experiment: Antiviral activity against HIV1 harboring reverse transcriptase Y181C mutant infected in HEK293T cells transfected with plasmid VSV-G/pNL4-3.luc.R-E- assessed as inhibition of viral replication after 48 hrs by luciferase reporter gene assay relative HIV1; type: functional, HEK-293T
[14] = test system: Human immunodeficiency virus 1; experiment: Antiviral activity against HIV1 harboring reverse transcriptase K103N/V108I double mutant infected in HEK293T cells transfected with plasmid VSV-G/pNL4-3.luc.R-E- assessed as inhibition of viral replication after 48 hrs by luciferase reporter gene assay relative HIV1; type: functional, HEK-293T
[15] = test system: Human immunodeficiency virus 1; experiment: Antiviral activity against HIV1 harboring reverse transcriptase K103N/V108I double mutant infected in HEK293T cells transfected with plasmid VSV-G/pNL4-3.luc.R-E- assessed as inhibition of viral replication after 48 hrs by luciferase reporter gene assay; type: functional, organism-based, HEK-293T; conditions: hek-293t; in short: as §1
[16] = test system: Human immunodeficiency virus 1; experiment: Antiviral activity against HIV1 infected in 293T cells assessed as time of 50% failure; type: functional
[17] = test system: Human immunodeficiency virus 1; experiment: Antiviral activity against HIV1 harboring reverse transcriptase K103N/G190A double mutant infected in HEK293T cells transfected with plasmid VSV-G/pNL4-3.luc.R-E- assessed as inhibition of viral replication after 48 hrs by luciferase reporter gene assay; type: functional, organism-based, HEK-293T; in short: as §1
[18] = Human immunodeficiency virus 1, HEK-293T, 48 h

For `COc1ccc(CCNc2nc(-c3ccc(OC)cc3)c(Cc3ccccc3)s2)cc1`, the Retention_time [1] was 36.91 min, the Activity (HEK-293T) was “Non-toxic” and the IC50 [2] was > 10000 nM.
For `COc1ccc(-c2nc(NCc3cccc([N+](=O)[O-])c3)sc2Cc2ccccc2)cc1`, the Retention_time [1] was 27.61 min, the Activity (HEK-293T) was “Non-toxic” and the IC50 [2] was 1470 nM.
In the case of `COc1ccc(CNc2nc(-c3ccc(OC)cc3)c(Cc3ccccc3)s2)cc1`, the Retention_time [1] is reported as 29.14 min, the Activity (HEK-293T) is reported as “Non-toxic” and the IC50 [2] is reported as 310 nM.
With `Cc1ccnc2c1NC(=O)c1cccnc1N2C1CC1` [NEVIRAPINE] the “fold change (FC)” value [3] was 177, the “fold change (FC)” value [4] was >322 and the Activity (HEK-293T) was “Non-toxic”. For the same compound, the IC50 [5] was 5480 nM, the “fold change (FC)” value [6] was 161 and the “fold change (FC)” value [7] was >322. The “fold change (FC)” value [8] was 519, the IC50 [9, 18] was > 10000 nM and the IC50 [10, 18] was 5 µM. For the same compound, the IC50 ([11]; hek-293t) was 16.1 µM, the IC50 ([12]; hek-293t) was 66.7 µM and the “fold change (FC)” value [13] was 2152. For the same compound, the “fold change (FC)” value [14] was 90, the IC50 [15] was 2800 nM and the IC50 [2] was 31 nM. For the same compound, the Time [16] was 8.3 h and the IC50 [17, 18] was > 10000 nM.
With `COc1ccc(CNc2nc(-c3ccccc3)c(Cc3ccc(C#N)cc3)s2)cc1` the Retention_time [1] was 17.21 min, the Activity (HEK-293T) was “Non-toxic” and the IC50 [2] was 4790 nM.
With `COc1ccc(-c2nc(NCc3ccc(O)cc3)sc2Cc2ccccc2)cc1` the Retention_time [1] was 16.52 min, the Activity (HEK-293T) was “Non-toxic” and the “fold change (FC)” value [8] was 13. The IC50 [11, 18] was 8.38 µM, the IC50 [12, 18] was 6.63 µM and the “fold change (FC)” value [13] was 10. For the same compound, the IC50 [2] was 640 nM.
With `COc1ccc(-c2nc(NCc3cccc(OC)c3)sc2Cc2ccccc2)cc1` the Retention_time [1] was 27.45 min, the Activity (HEK-293T) was “Non-toxic” and the IC50 [2] was 820 nM.
In the case of `COc1ccc(-c2nc(NCc3ccccc3)sc2Cc2ccccc2)cc1`, the Retention_time [1] is reported as 28.1 min, the Activity (HEK-293T) is reported as “Non-toxic” and the IC50 [2] is reported as 650 nM.
With `COc1ccc(-c2nc(NCc3ccc(O)c(OC)c3)sc2Cc2ccccc2)cc1` the Retention_time [1] was 14.86 min, the Activity (HEK-293T) was “Non-toxic” and the IC50 [2] was 330 nM.
In the case of `COc1ccc(CNc2nc(-c3ccc(OC)cc3)c(C)s2)cc1`, the Retention_time [1] is reported as 13.3 min, the Activity (HEK-293T) is reported as “Non-toxic” and the IC50 [2] is reported as 9590 nM.
For `COc1ccc(-c2nc(NCc3cccnc3)sc2Cc2ccccc2)cc1`, the Retention_time [1] was 10.25 min, the Activity (HEK-293T) was “Non-toxic” and the IC50 [2] was 4670 nM.
With `Cc1nnc(C(=O)NC(C)(C)c2nc(C(=O)NCc3ccc(F)cc3)c(O)c(=O)n2C)o1` [RALTEGRAVIR] the Time [16] was 12 h.
Compound `Cc1cn([C@H]2C[C@H](N=[N+]=[N-])[C@@H](CO)O2)c(=O)[nH]c1=O` [ZIDOVUDINE] has a Time [16] of 7.7 h.
For `COc1ccc(-c2nc(NCc3ccc(N(C)C)cc3)sc2Cc2ccccc2)cc1`, the Retention_time [1] was 33.97 min, the Activity (HEK-293T) was “Non-toxic” and the “fold change (FC)” value [8] was 76. The IC50 [11, 18] was 65.7 µM, the IC50 [12, 18] was 71.6 µM and the “fold change (FC)” value [13] was 82. For the same compound, the IC50 [2] was 870 nM.
For `COc1ccc(CNc2nc(-c3ccccc3)c(Cc3ccccc3)s2)cc1`, the Retention_time [1] was 28.38 min, the Activity (HEK-293T) was “Non-toxic” and the IC50 [2] was 180 nM.
For `O=C1Nc2ccc(Cl)cc2[C@@](C#CC2CC2)(C(F)(F)F)O1` [EFAVIRENZ], the “fold change (FC)” value [3] was 154, the “fold change (FC)” value [4] was 538 and the Activity (HEK-293T) was “Non-toxic”. The IC50 [5] was 160 nM, the “fold change (FC)” value [6] was 2394 and the “fold change (FC)” value [7] was 461.5. For the same compound, the “fold change (FC)” value [8] was 56, the IC50 ([9]; hek-293t) was 480 nM and the IC50 ([10]; hek-293t) was 2.49 µM. For the same compound, the IC50 ([11]; hek-293t) was 0.0588 µM, the IC50 ([12]; hek-293t) was 0.00565 µM and the “fold change (FC)” value [13] was 5.4. For the same compound, the “fold change (FC)” value [14] was 79.8, the IC50 [15] was 83 nM and the IC50 [2] was 0.84 nM. For the same compound, the Time [16] was 8.8 h and the IC50 ([17]; hek-293t) was 56 nM.
In the case of `COc1ccc(CNc2nc(-c3ccc(OC)cc3)c(Cc3ccc([N+](=O)[O-])cc3)s2)cc1`, the Retention_time [1] is reported as 26.68 min, the Activity (HEK-293T) is reported as “Non-toxic” and the IC50 [2] is reported as > 10000 nM.
In the case of `COc1ccc(-c2nc(/N=C/c3ccc(F)cc3)sc2Cc2ccccc2)cc1`, the Retention_time [1] is reported as 14.58 min, the Activity (HEK-293T) is reported as “Non-toxic” and the IC50 [2] is reported as > 10000 nM.
For `COc1ccc(-c2nc(NCc3ccco3)sc2Cc2ccccc2)cc1`, the Retention_time [1] was 19.65 min, the Activity (HEK-293T) was “Non-toxic” and the IC50 [2] was 1000 nM.
